Ecoli rRNA inh: inhibitors of bacterial rRNA selective over humanized ribosomes | E. coli WT GFP vs humanized-ribosome RFP mutants, fluorescence, 24 h; hits give low values; DMSO median 0, no signal -100 | GFP signal change (wild-type ribosome), % (concentration not given with the values) | 350,000 compounds, 1.6% hits;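 active means significant combined selectivity score with lowered wild-type GFP, culture density cut under 30%, mutant RFP and density less affected; inactive means any of these conditions unmet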
CR mimetic SO: yeast age-related superoxide inhibition as caloric restriction mimetic | S. cerevisiae aged cells, superoxide DHE fluorescence; hits give low values | superoxide response (% of plate mean), % at 10 µM | 330,000 compounds, 0.18% hits;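 active means superoxide response under a set limit, about three screen SD below normal, cut at about 65% in these data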;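 further: yeast aged for seven days with compound at 30 °C before DHE staining; 100% = average MFI of all compound-treated wells on the plate with controls excluded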
Cneo AK release: Cryptococcus neoformans lysis via adenylate kinase release; 360,000 compounds, 0.2% hits; lysis activity, % at 15 µM; C. neoformans lysis, adenylate kinase release luminescence, 4 h; normalised: neutral wells 0, clomiphene wells 100;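 active means mean lysis activity across replicates of at least 80%, whatever share of replicates individually reach that level; inactive means mean lysis activity below 80%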
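Test system: log-phase Cryptococcus neoformans yeast cells; Quantity: yeast cell density of 5 × 10^6 cells/mL; Buffer or medium: YPD; Doses: single compound concentration per well; Timing: 4 h at 37 °C static, read 1 h later; Measured by: AK luminescence; Read-out basis: lysis from increased AK signal; Control set: Clomiphene as positive control.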
PglD DTNB: blocks C. jejuni PglD acetyltransferase activity; 360,000 compounds, 0.098% hits; inhibition, % at 12.5 µM; purified PglD enzyme, DTNB colorimetric CoA detection; in the data active means inhibition above about 16%, passing the limit was not always enough
Mot1-301 SUMO: inhibitors of SUMOylation pathway: yeast Mot1-301 growth rescue. S. cerevisiae Mot1-301 growth rescue, ATP luminescence, 38.5C; percent above DMSO median, 100 means doubled. growth rescue, % at 18.8 µM. 320,000 compounds, 1% hits. AID 2716;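 active means every valid replicate shows activation above 250% relative to neutral control wells; inactive means the rest, any valid replicate at or below 250%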;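 further: OY570 slx delta 5 strain wells were the positive control but not used for scaling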
Starred values were filed as active, the others as inactive; / = no result shown. Shown are actives, neighbours in structure and some others; about 2.2% of the full set was active somewhere.

SMILES	Ecoli rRNA inh	CR mimetic SO	Cneo AK release	PglD DTNB	Mot1-301 SUMO
CCc1ccc(C(=O)NC(=S)NCc2cccnc2)cc1	1	115	87*	5	20
CCn1c(O)c(N=Nc2ccc(Cl)c(C(=O)O)c2)c2ccccc21	-15	164	2	-11	263
O=C(NN=C1CCCC1)c1cc(Cl)cc(Cl)c1O	-29*	103	-1	10	-3
N#Cc1ccc(NC(=O)Nc2cccc(C#N)c2)cc1	-30	90	/	/	-14
CN(CCCC(=O)Nc1ccc(Br)cc1F)S(=O)(=O)c1ccccc1	-22*	109	2	7	380
COc1cc(Br)cc(/C=N/N(CCO)C2=NS(=O)(=O)c3ccccc32)c1OC	-22*	89	0	-5	0
Cc1ccccc1N1C(=O)C(Cc2ccc(F)cc2)S/C1=C(\C#N)C(N)=O (stereo not given)	-31*	101	1	0	-8
NC(=O)[C@H]1[C@@H]2C(=O)O[C@@H](c3ccccc3)[C@@H](c3ccccc3)N2[C@@H](c2ccc(OCCO)cc2)[C@]12C(=O)Nc1ccccc12	/	/	40	7	/
CO[C@H]1CN(C)C(=O)c2ccc(NC(C)=O)cc2OC[C@H](C)N(Cc2cncnc2)C[C@@H]1C	2	/	/	/	/
CC(=O)N1[C@@H]2Cn3c(ccc(C4=CCCC4)c3=O)[C@H]1[C@@H](C(=O)NCc1ccccc1)[C@@H]2CO	3	/	0	-1	/
O=S(=O)(N/N=C1/CC(c2ccccc2)Oc2ccccc21)c1ccccc1 (stereo not given)	-12*	/	/	/	/
Oc1cccc(NC(=S)N=Nc2c(O)[nH]c3ccc(Br)cc23)c1	-37*	106	-5	0	-12
Cc1ccc(C(=O)NNC(=O)Cn2nnc3ccccc32)cc1	-31*	99	-2	8	/
Cc1noc(C)c1S(=O)(=O)N(C)C[C@@H]1Oc2ccc(NC(=O)NC3CCCCC3)cc2CC(=O)N([C@@H](C)CO)C[C@H]1C	-1	/	-1	1	/
CC(C)(C)c1ccc(C(=O)c2c[nH]c(C(=O)NCCCn3ccnc3)c2)cc1	/	100	2	5	324*
Cc1ccccc1-c1cnc2c(c1)C(=O)N([C@H](C)CO)C[C@@H](C)[C@H](CN(C)C(=O)CC1CC1)O2	0	/	2	4	/
Cc1noc(C)c1NC(=O)Nc1ccc2c(c1)C(=O)N([C@@H](C)CO)C[C@@H](C)[C@@H](CN(C)C(=O)Nc1ccccc1)OCCCC[C@@H](C)O2	0	/	-4	0	/
COc1ccccc1C(=O)C1CCCN(C(=O)CCC(=O)c2ccccc2)C1 (stereo not given)	-28*	95	/	/	8
Cc1ccc(NC(=O)COC(=O)C2CC3C=CC2C3)cc1S(=O)(=O)N1CCCCC1 (stereo not given)	-26*	108	1	-1	/
COc1ccc(S(=O)(=O)NNC(=O)C(=O)NNc2ccccn2)cc1	-31*	94	-1	-3	-12
O=C(C1CCCCC1)N1C[C@H]2[C@@H](c3ccccc31)[C@H](CO)N2C(=O)c1ccccc1	-1	/	-4	4	/
Cc1cc(Br)ccc1NC(=O)c1ccco1	-22*	90	0	-1	4
C[C@H](CO)N1C[C@H](C)[C@@H](CN(C)S(=O)(=O)c2ccccc2)Oc2ccc(NC(=O)Nc3cccc4ccccc34)cc2CC1=O	0	/	-4	10	/
Cn1nc(C(C)(C)C)c([N+](=O)[O-])c1C(=O)N1CCCCCC1	-3	105	0	-1	444*
COc1ccc(/C=C/C(=O)NC(=S)NNC(=O)Cc2cccs2)cc1OC	/	123	-1	-1	-11
SMILES	Ecoli rRNA inh	CR mimetic SO	Cneo AK release	PglD DTNB	Mot1-301 SUMO
Cc1noc(C)c1NC(=O)Nc1ccc2c(c1)C(=O)N([C@H](C)CO)C[C@H](C)[C@H](CN(C)Cc1ccncc1)OCCCC[C@H](C)O2	-1	/	0	-4	/
C[C@@H]1CN([C@@H](C)CO)C(=O)c2cc(NC(=O)Cn3cnnn3)ccc2O[C@H]1CN(C)C(=O)Nc1ccc(F)cc1	3	/	1	-1	/
O=C(CSc1cccc[n+]1[O-])C12CC3CC(CC(C3)C1)C2	-27*	108	/	/	29
CCOC(=O)c1oc2c(c1C)/C(=N/O)CCC2	1	108	0	1	-14
COc1ccc(Cn2c(-c3ccc(C)cc3)c[n+]3ccccc23)cc1	-34*	83	18	/	-11
C[C@H](CO)N1C[C@H](C)[C@@H](CN(C)S(=O)(=O)c2cn(C)cn2)Oc2c(NC(=O)Nc3ccccc3)cccc2C1=O	-1	/	97*	-2	/
C[C@@H]1CN([C@@H](C)CO)S(=O)(=O)c2ccc(C3=CCCC3)cc2O[C@@H]1CN(C)C(=O)c1ccncc1	3	/	-1	-1	/
COc1cc(OC)c(OC)cc1/C=N/Nc1nc2ccccc2[nH]1	-39*	93	/	/	17
C[C@H](CO)N1C[C@H](C)[C@@H](CN(C)C(=O)c2ccncc2)Oc2cc(C#CC3(O)CCCC3)ccc2S1(=O)=O	-1	/	0	-2	/
Cc1cc2c(c(=O)o1)C(CCC1CCCCC1)C(C#N)=C(N)O2 (stereo not given)	-21*	97	0	-2	-5
O=C(c1ccc(F)cc1F)N1CCCC(c2nc(-c3ccc(F)cc3)no2)C1 (stereo not given)	-21*	106	1	5	18
CNC[C@@H]1Oc2ccc(NC(=O)NC(C)C)cc2C(=O)N(C)C[C@H]1C	2	/	/	/	/
Cc1ccc(C)c(S(=O)(=O)Nc2ccccc2C(=O)Nc2ccc(S(=O)(=O)Nc3ncccn3)cc2)c1	-31*	93	1	6	-20
O=C(O)CCC(=O)NCc1c(Cl)cccc1Sc1ccc(Cl)cc1	-25*	99	3	1	-14
O=C(CNC(=S)N(Cc1ccccc1)Cc1ccccc1F)NCc1ccc(Cl)cc1	-27*	/	/	/	/
CC(=O)C1=C(C)NC(SCC(N)=O)=C(C#N)C1c1sccc1C (stereo not given)	-18	104	1	4	-5
CCCN=Cc1c(CCC)[nH]n(-c2nc3ccccc3s2)c1=O	/	105	21	5	-1
C[C@H](O)C#Cc1cnc2c(c1)C(=O)N([C@@H](C)CO)C[C@H](C)[C@@H](CN(C)Cc1ccccn1)O2	8	/	-3	1	/
CNC[C@@H]1OCCCC[C@H](C)Oc2ccc(NC(=O)Nc3ccc(F)cc3)cc2C(=O)N([C@@H](C)CO)C[C@H]1C	8	/	101*	1	/
C[C@H](CO)N1C[C@H](C)[C@H](CN(C)C(=O)c2ccc(F)cc2)Oc2cc(C3=CCCCC3)ccc2S1(=O)=O	2	/	-3	-1	/
COc1cccc(S(=O)(=O)Nc2ccc3c(c2)C(=O)N(C)C[C@@H](OC)[C@@H](C)CN[C@H](C)CO3)c1	3	/	0	0	/
Oc1ccc(-c2csc(Nc3ncccn3)n2)cc1O	-30*	/	/	/	/
CC(=O)Nc1cccc(NC(=O)CSc2nc3ccccc3o2)c1	/	96	/	/	-13
N#C/C(=C(/O)CCl)c1nc2ccccc2[nH]1	-16*	102	/	/	2
Cc1ccc(C(C[N+](=O)[O-])c2c(N)n(C)c(=O)n(C)c2=O)cc1 (stereo not given)	-24*	115	/	/	249
